Laboratory results published in ChEMBL document CHEMBL4765319, “Identification of a new series of flavopiridol-like structures as kinase inhibitors with high cytotoxic potency” (Eur J Med Chem, 2020).
pIC50: −log10 of the molar value.

Key:
K562 [1] = assay: Cell cycle arrest in human K562 cells assessed as accumulation at G0/G1 phase at 50 nM after 24 hrs by propidium iodide staining-based flow cytometric analysis (reference value: 21.4 %); assay type: functional
HCT-116 [2] = assay: Cell cycle arrest in human HCT-116 cells assessed as accumulation at G2/M phase at 100 nM after 24 hrs by propidium iodide staining-based flow cytometric analysis (reference value: 31.5 %); assay type: functional
Sus scrofa [3] = species: Sus scrofa; assay: Inhibition of porcine CK1delta/epsilon assessed as residual activity at 10 uM in presence of ATP by ADP-glo luminescent assay relative to control
K562 [4] = assay: Cell cycle arrest in human K562 cells assessed as accumulation at S phase at 25 nM after 24 hrs by propidium iodide staining-based flow cytometric analysis (reference value: […]); assay type: functional
NCI-N87 = assay: Antiproliferative activity against human NCI-N87 cells assessed as reduction in cell viability incubated for 72 hrs by CellTiter-Blue fluorescence assay; settings: NCI-N87, 72 h
[5] = biological target: Glycogen synthase kinase-3 alpha (Homo sapiens, UniProt P49840); assay: Inhibition of human GSK3alpha by ADP-Glo assay
[6] = biological target: Cyclin-dependent kinase 5/CDK5 activator 1 (Homo sapiens) (UniProt Q00535+Q15078); assay: Inhibition of human CDK5/p25 assessed as residual activity at 10 uM in presence of ATP by ADP-glo luminescent assay relative to control; assay type: protein-complex assay
Method in brief: (§1)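 Human kinases assayed by ADP-Glo luminescence with 10 μM ATP, compound at 10 or 1 μM. Activity is expressed as % of maximal activity relative to a DMSO control, mean n = 2.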

HCT-116 [7] = assay: Cell cycle arrest in human HCT-116 cells assessed as accumulation at G0/G1 phase at 100 nM after 24 hrs by propidium iodide staining-based flow cytometric analysis (reference value: 20.9 %); assay type: functional
[8] = Inhibition of human CDK10/cyclin M by ADP-Glo assay
HCT-116 [9] = assay: Cell cycle arrest in human HCT-116 cells assessed as accumulation at G0/G1 phase at 200 nM after 24 hrs by propidium iodide staining-based flow cytometric analysis (reference value: 20.9 %); assay type: functional
MIA PaCa-2 = assay: Antiproliferative activity against human MIA PaCa-2 cells assessed as reduction in cell viability incubated for 72 hrs by CellTiter-Blue fluorescence assay; settings: MIA PaCa-2, 72 h
[10] = biological target: CDK9/cyclin T1 (Homo sapiens) (UniProt O60563+P50750); assay: Inhibition of human CDK9/cyclin T assessed as residual activity at 1 uM in presence of ATP by ADP-glo luminescent assay relative to control; assay type: protein-complex assay; method in brief: as §1
Plasmodium falciparum [11] = assay: Inhibition of Plasmodium falciparum GSK3 assessed as residual activity at 10 uM in presence of ATP by ADP-glo luminescent assay relative to control
Method in brief: (§2)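 Recombinant P. falciparum GSK3, bacterially expressed, in buffer A (10 mM MgCl2, 1 mM EGTA, 1 mM DTT, 25 mM Tris-HCl pH 7.5, 50 μg/ml heparin). Substrate 0.010 μg/μl GS-1 peptide, 10 μM ATP, ADP-Glo luminescence. Compound at 10 or 1 μM; % residual activity vs DMSO control, mean n = 2.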

[12] = biological target: T1, Glycogen synthase kinase-3 beta (Homo sapiens, UniProt P49841); assay: Inhibition of human GSK3beta in presence of ATP by ADP-glo luminescent assay
Method in brief: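 Human kinases tested over roughly 0.0003–10 μM by ADP-Glo luminescence with 10 μM ATP, in duplicate. IC50 is taken from dose-response curves.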
Target sequence in this assay (P49841 whole entry): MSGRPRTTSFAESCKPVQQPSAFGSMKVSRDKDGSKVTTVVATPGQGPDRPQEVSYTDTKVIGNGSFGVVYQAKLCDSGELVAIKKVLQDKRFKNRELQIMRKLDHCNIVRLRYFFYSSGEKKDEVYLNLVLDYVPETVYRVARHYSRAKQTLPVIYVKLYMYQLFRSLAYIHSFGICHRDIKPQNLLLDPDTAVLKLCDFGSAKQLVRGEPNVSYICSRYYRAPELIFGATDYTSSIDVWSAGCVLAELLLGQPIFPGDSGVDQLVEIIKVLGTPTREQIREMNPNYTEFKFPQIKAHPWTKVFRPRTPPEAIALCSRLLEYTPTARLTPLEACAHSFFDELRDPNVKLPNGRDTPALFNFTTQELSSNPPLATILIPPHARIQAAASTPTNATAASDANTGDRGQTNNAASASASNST

K562 [13] = assay: Cell cycle arrest in human K562 cells assessed as accumulation at G0/G1 phase at 25 nM after 24 hrs by propidium iodide staining-based flow cytometric analysis (reference value: 21.4 %); assay type: functional
HCT-116 [14] = assay: Cell cycle arrest in human HCT-116 cells assessed as accumulation at G0/G1 phase at 500 nM after 24 hrs by propidium iodide staining-based flow cytometric analysis (reference value: 20.9 %); assay type: functional
HCT-116 [15] = assay: Cell cycle arrest in human HCT-116 cells assessed as increase in accumulation at G0/G1 phase after 24 hrs by propidium iodide staining-based flow cytometric analysis; assay type: functional; settings: dose 100-500 nM
Sus scrofa [16] = species: Sus scrofa; assay: Inhibition of porcine GSK3alpha/beta assessed as residual activity at 10 uM in presence of ATP by ADP-glo luminescent assay relative to control
Method in brief: (§3)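 Porcine brain GSK3α/β, native and affinity-purified. Assayed by ADP-Glo luminescence with 10 μM ATP and 0.010 μg/μl GS-1 peptide substrate. Buffer A: 10 mM MgCl2, 1 mM EGTA, 1 mM DTT, 25 mM Tris-HCl pH 7.5, 50 μg/ml heparin. Compound tested at 10 or 1 μM. Result is % of maximal activity versus DMSO control, mean of n = 2.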

Sus scrofa [17] = species: Sus scrofa; assay: Inhibition of porcine GSK3alpha/beta assessed as residual activity at 1 uM in presence of ATP by ADP-glo luminescent assay relative to control; method in brief: as §3
Leishmania major = assay: Inhibition of Leishmania major CK1 assessed as residual activity at 1 uM in presence of ATP by ADP-glo luminescent assay relative to control
SK-OV-3 = assay: Antiproliferative activity against human SKOV3 cells assessed as reduction in cell viability incubated for 72 hrs by CellTiter-Blue fluorescence assay; settings: SK-OV-3, 72 h
K562 [18] = assay: Cell cycle arrest in human K562 cells assessed as accumulation at G2/M phase at 50 nM after 24 hrs by propidium iodide staining-based flow cytometric analysis (reference value: 12.9 %); assay type: functional
K562 [19] = assay: Antiproliferative activity against human K562 cells assessed as reduction in cell viability incubated for 72 hrs by CellTiter-Blue resazurin fluorescence assay; settings: K562, 72 h
Sus scrofa [20] = species: Sus scrofa; assay: Inhibition of porcine CK1delta/epsilon assessed as residual activity at 1 uM in presence of ATP by ADP-glo luminescent assay relative to control
HCT-116 [21] = assay: Cell cycle arrest in human HCT-116 cells assessed as accumulation at G2/M phase at 200 nM after 24 hrs by propidium iodide staining-based flow cytometric analysis (reference value: 31.5 %); assay type: functional
HCT-116 [22] = assay: Cell cycle arrest in human HCT-116 cells assessed as accumulation at S phase at 100 nM after 24 hrs by propidium iodide staining-based flow cytometric analysis (reference value: 47.6 %); assay type: functional
[23] = biological target: T1, Glycogen synthase kinase-3 beta; assay: Potency index, ratio of flavopiridol IC50 to test compound IC50 for human GSK3beta in presence of ATP by ADP-glo luminescent assay
Target sequence in this assay (P49841 whole entry, looked up): as the sequence (P49841 whole entry) above

[24] = biological target: CDK2/Cyclin A2 (Homo sapiens) (UniProt P24941+P20248); assay: Inhibition of human CDK2/cyclin A assessed as residual activity at 10 uM in presence of ATP by ADP-glo luminescent assay relative to control; assay type: protein-complex assay; method in brief: as §1
Plasmodium falciparum [25] = assay: Inhibition of Plasmodium falciparum GSK3 assessed as residual activity at 1 uM in presence of ATP by ADP-glo luminescent assay relative to control; method in brief: as §2

Chain of Cyclin-dependent kinase 5/CDK5 activator 1 (Homo sapiens) (Q00535 whole entry): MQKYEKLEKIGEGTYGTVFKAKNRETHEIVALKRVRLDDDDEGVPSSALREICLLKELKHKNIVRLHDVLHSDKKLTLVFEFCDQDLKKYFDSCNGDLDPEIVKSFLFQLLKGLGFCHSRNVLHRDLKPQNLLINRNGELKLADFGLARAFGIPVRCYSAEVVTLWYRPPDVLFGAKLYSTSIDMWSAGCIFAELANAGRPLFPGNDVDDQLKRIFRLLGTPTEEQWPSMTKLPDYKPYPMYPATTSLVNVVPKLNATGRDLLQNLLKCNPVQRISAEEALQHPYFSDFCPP
Chain of Cyclin-dependent kinase 5/CDK5 activator 1 (Homo sapiens) (Q15078 99-307 partner limits assumed): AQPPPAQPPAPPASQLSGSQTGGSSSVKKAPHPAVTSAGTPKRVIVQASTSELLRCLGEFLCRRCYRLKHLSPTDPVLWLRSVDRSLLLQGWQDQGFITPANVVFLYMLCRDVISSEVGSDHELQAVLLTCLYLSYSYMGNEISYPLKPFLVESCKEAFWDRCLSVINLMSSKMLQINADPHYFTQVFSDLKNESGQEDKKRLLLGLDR
Chain of Glycogen synthase kinase-3 alpha (P49840 whole entry): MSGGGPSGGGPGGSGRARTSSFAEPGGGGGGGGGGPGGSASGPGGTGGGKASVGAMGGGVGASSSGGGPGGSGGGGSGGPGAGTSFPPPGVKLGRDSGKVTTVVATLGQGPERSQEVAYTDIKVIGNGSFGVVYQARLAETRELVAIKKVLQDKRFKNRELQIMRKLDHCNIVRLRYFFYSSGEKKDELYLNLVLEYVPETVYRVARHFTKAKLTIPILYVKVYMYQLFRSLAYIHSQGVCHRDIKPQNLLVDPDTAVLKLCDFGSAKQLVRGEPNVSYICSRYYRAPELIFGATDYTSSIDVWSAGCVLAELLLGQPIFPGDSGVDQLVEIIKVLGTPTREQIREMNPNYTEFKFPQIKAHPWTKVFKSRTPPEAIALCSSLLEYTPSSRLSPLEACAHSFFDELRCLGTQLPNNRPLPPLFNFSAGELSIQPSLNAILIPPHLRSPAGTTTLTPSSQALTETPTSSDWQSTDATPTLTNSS

## CN1CC=C(c2c(O)cc(O)c3c(=O)cc(-c4ccc(Sc5nc6ccccc6n5C)cc4Cl)oc23)CC1
K562 [1]
  Activity: 27.8%
HCT-116 [2]
  Activity: 30.7%
Sus scrofa [3]
  Activity: 62%
K562 [4]
  Activity: 68.6%
NCI-N87
  pIC50: 7.31
[5]
  pIC50: 7.15
[6]
  Activity: 24%
HCT-116 [7]
  Activity: 20.6%
[8]
  pIC50: 6.83
HCT-116 [9]
  Activity: 26%
MIA PaCa-2
  pIC50: 7.28
[10]
  Activity: 1%
Plasmodium falciparum [11]
  Activity: 46%
[12]
  pIC50: 7.23
K562 [13]
  Activity: 20.7%
HCT-116 [14]
  Activity: 34.8%
HCT-116 [15]
  Activity: Dose-dependent effect
Sus scrofa [16]
  Activity: 10%
Sus scrofa [17]
  Activity: 31%
Leishmania major
  Activity: 62%
SK-OV-3
  pIC50: 7.03
K562 [18]
  Activity: 22.7%
K562 [19]
  pIC50: 7.29
Sus scrofa [20]
  Activity: 90%
HCT-116 [21]
  Activity: 30.9%
HCT-116 [22]
  Activity: 48.7%
[23]
  Ratio IC50: 20
[24]
  Activity: 30%
Plasmodium falciparum [25]
  Activity: 80%
